# Laboratory results as given in ChEMBL document CHEMBL3098122, “Synthesis, biological activity and structure-activity relationships of new benzoic acid-based protein tyrosine phosphatase inhibitors endowed with insulinomimetic effects in mouse C2C12 skeletal muscle cells” (Eur J Med Chem, 2014).
# Calls of active or inactive are those of the source. The calls are words filed in the database; no cut-off is given here.
# Columns and labels:
# [1] = species: Homo sapiens; assay: Selectivity ratio of IC50 for human recombinant LMW-PTP IF2 to IC50 for human recombinant PTP1B
# [2] = molecular target: T1, Tyrosine-protein phosphatase non-receptor type 1 (Homo sapiens) (UniProt P18031); assay: Reversible inhibition of human recombinant PTP1B expressed in Escherichia coli TB1 using p-nitrophenylphosphate as substrate assessed as residual activity at 25 times IC50 after 1 hr measured after 400 fold dilution
# T1 sequence (whole entry): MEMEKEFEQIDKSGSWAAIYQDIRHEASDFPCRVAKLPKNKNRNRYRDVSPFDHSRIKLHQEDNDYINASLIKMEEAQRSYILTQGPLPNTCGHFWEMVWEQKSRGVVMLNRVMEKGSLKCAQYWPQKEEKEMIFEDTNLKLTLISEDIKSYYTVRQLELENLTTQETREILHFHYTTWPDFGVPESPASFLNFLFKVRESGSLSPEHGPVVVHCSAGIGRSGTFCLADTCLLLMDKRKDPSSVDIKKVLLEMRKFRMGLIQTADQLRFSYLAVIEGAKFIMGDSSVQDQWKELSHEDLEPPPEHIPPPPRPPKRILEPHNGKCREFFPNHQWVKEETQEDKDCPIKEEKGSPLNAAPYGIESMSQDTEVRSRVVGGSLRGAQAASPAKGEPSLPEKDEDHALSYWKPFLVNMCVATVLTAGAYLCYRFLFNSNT
# How it was run: (§1)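 Reversibility: PTP1B preincubated 1 h at 37 °C with at least 25-fold […], DMSO in controls; mixture then diluted 400-fold in assay buffer and residual activity measured on p-nitrophenylphosphate; three replicates, mean ± SE.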
# [3] = molecular target: T2, Tyrosine-protein phosphatase non-receptor type 1 (Mus musculus) (UniProt P35821); assay: Inhibition of PTP1B in mouse C2C12 cells assessed as increase of insulin receptor beta phosphorylation at 25 uM after 90 mins; format: cell-based
# T2 sequence (whole entry): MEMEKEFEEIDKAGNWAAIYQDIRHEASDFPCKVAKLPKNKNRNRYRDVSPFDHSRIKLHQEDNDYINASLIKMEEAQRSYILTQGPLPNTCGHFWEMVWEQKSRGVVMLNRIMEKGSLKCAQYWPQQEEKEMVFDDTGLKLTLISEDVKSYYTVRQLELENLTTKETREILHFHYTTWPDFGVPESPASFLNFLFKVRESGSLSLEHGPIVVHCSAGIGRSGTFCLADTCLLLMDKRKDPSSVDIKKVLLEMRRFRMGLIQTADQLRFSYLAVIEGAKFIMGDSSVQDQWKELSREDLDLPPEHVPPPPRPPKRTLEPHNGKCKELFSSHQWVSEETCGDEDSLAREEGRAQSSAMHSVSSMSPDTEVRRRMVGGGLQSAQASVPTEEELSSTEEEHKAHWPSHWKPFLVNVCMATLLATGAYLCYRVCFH
# How it was run: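 Differentiated, 20 h serum-starved C2C12 myotubes exposed to 25 µM compound (DMSO 1.2% final) for 90 min at 37 °C, insulin 10 nM 30 min as positive control; lysates run on SDS-PAGE, Western blot for phospho-insulin receptor β with actin loading control, densitometry; three replicates, p<0.05 versus control.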
# [4] = species: Homo sapiens; assay: Selectivity ratio of IC50 for human recombinant LMW-PTP IF2 to IC50 for human recombinant LMW-PTP IF1
# [5] = molecular target: T3, Low molecular weight phosphotyrosine protein phosphatase (Homo sapiens, UniProt P24666); assay: Inhibition of human recombinant LMW-PTP IF2 expressed in Escherichia coli TB1 using p-nitrophenylphosphate as substrate
# T3 sequence (P24666 whole entry): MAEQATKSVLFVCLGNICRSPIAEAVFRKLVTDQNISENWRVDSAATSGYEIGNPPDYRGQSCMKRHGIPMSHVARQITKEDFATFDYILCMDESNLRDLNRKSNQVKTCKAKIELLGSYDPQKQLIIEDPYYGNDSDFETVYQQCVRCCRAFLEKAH
# [6] = species: Homo sapiens; assay: Selectivity ratio of IC50 for human recombinant LMW-PTP IF1 to IC50 for human recombinant PTP1B
# [7] = molecular target: T4, Tyrosine-protein phosphatase non-receptor type 1 (Homo sapiens, UniProt P18031); assay: Inhibition of human recombinant PTP1B expressed in Escherichia coli TB1 using p-nitrophenylphosphate as substrate
# T4 sequence (P18031 whole entry): T1 sequence (whole entry)
# [8] = molecular target: T3, Low molecular weight phosphotyrosine protein phosphatase; assay: Inhibition of human recombinant LMW-PTP IF1 expressed in Escherichia coli TB1 using p-nitrophenylphosphate as substrate
# [9] = Cytotoxicity against mouse C2C12 cells expressing PTP1B, TC-PTP, LMW-PTP and insulin receptor assessed as cell viability after 2 hrs by MTT assay; format: cell-based; design: concentration or dose not given beside the values; details: read-out: Activity
# How it was run: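 C2C12 myoblasts differentiated 4 days in DMEM with 2% horse serum, serum-starved 20 h; myotubes then given MTT (0.5 mg/ml final) for 2 h at 37 °C, lysed in DMSO, formazan read at 570 nm; three replicates relative to control.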
# [10] = molecular target: T5, Tyrosine-protein phosphatase non-receptor type 2 (Homo sapiens, UniProt P17706); assay: Inhibition of TC-PTP (unknown origin) purchased from New England Biolabs using p-nitrophenylphosphate as substrate
# T5 sequence (P17706 whole entry): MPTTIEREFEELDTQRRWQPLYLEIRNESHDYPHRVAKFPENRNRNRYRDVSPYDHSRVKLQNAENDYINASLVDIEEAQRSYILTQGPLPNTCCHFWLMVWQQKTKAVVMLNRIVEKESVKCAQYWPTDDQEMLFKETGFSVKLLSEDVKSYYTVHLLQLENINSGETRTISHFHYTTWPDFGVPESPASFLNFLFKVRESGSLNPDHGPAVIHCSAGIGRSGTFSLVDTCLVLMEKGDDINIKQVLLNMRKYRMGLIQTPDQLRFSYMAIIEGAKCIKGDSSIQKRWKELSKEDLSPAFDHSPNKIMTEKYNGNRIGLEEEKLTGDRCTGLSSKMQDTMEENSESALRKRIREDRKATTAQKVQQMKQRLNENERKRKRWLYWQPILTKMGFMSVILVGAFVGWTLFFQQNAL
# [11] = molecular target: T1, Tyrosine-protein phosphatase non-receptor type 1 (Homo sapiens); assay: Partial reversible inhibition of human recombinant PTP1B expressed in Escherichia coli TB1 using p-nitrophenylphosphate as substrate assessed as residual activity at 25 times IC50 after 1 hr measured after 400 fold dilution; how it was run: as §1
# [12] = molecular target: T2, Tyrosine-protein phosphatase non-receptor type 1 (Mus musculus); assay: Inhibition of PTP1B in mouse C2C12 cells assessed as increase of 2-deoxy-D-1,2-[3H]-glucose at 25 uM after 90 mins by beta-scintillation counting; format: cell-based
# How it was run: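 Serum-starved differentiated C2C12 myotubes treated 90 min with 25 µM compound (1.2% DMSO) or 30 min with 10 nM insulin, then 0.1 µCi 2-deoxy-D-[1,2-3H]glucose in Ringer-Hepes for 15 min at 37 °C; cold PBS wash, 0.2 M NaOH lysis, scintillation counting normalized to Bradford protein; three replicates.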
# [13] = molecular target: T4, Tyrosine-protein phosphatase non-receptor type 1; assay: Mixed type inhibition of human recombinant PTP1B expressed in Escherichia coli TB1 using p-nitrophenylphosphate as substrate by Double reciprocal plot analysis
# How it was run: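 PTP1B (human, GST fusion from pGEX-2T in E. coli TB1, thrombin-cleaved, gel-filtered) assayed at 37 °C, pH 7.0 β,β-dimethylglutarate buffer with 1 mM EDTA and 5 mM DTT, p-nitrophenylphosphate at seven final concentrations (0.5–25 mM) with increasing inhibitor; KOH-stopped, A400. Inhibition type from double reciprocal plots; Ki from apparent Km vs inhibitor concentration; triplicate initial rates.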
# [14] = species: Homo sapiens; assay: Selectivity ratio of IC50 for TC-PTP (unknown origin) to IC50 for human recombinant PTP1B
# How it was run: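 Commercial T-cell PTP assayed on p-nitrophenylphosphate at 37 °C, pH 7.0 β,β-dimethylglutarate buffer with 1 mM EDTA and 5 mM DTT; stopped with 1 M KOH, absorbance at 400 nm; IC50 from ratio of activity with and without inhibitor versus inhibitor concentration. Ratio lines pair this with recombinant human PTP1B measured the same way.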
compound,measurement,setting,value
COc1cc(/C=C2\SC(=O)N(Cc3ccc(C(=O)O)cc3)C2=O)ccc1OCc1ccccc1,Ratio IC50,[1],> 2
same,Activity,[2],80%
same,inhibition,[3],Active
same,Ratio IC50,[4],> 2
same,IC50,[5],> 50 µM
same,Ratio IC50,[6],> 2
same,IC50,[7],4.6 µM
same,IC50,[8],10.3 µM
same,viability at 2 h,[9],≥ 80%
same,IC50,[10],3.5 µM
COc1ccc(/C=C2\S/C(=N\c3ccccc3)N(Cc3ccc(C(=O)O)cc3)C2=O)cc1OCc1ccccc1,Ratio IC50,[1],> 2
same,Ratio IC50,[4],> 2
same,IC50,[5],> 50 µM
same,Ratio IC50,[6],> 2
same,IC50,[7],3.9 µM
same,IC50,[8],9.1 µM
same,viability at 2 h,[9],≥ 80%
same,IC50,[10],4 µM
same,Activity,[11],50%
O=C(O)c1ccc(CN2C(=O)/C(=C/c3cccc(OCCc4ccccc4)c3)S/C2=N\c2ccccc2)cc1,Ratio IC50,[1],> 2
same,Ratio IC50,[4],> 2
same,IC50,[5],26.8 µM
same,Ratio IC50,[6],> 2
same,IC50,[7],4.6 µM
same,inhibition,[12],inactive
same,IC50,[8],10.9 µM
same,viability at 2 h,[9],≥ 80%
same,IC50,[10],1.9 µM
same,Activity,[11],50%
COc1cc(/C=C2\S/C(=N\c3ccccc3)N(Cc3ccc(C(=O)O)cc3)C2=O)ccc1OCCc1ccccc1,Ratio IC50,[1],> 2
same,Activity,[2],80%
same,inhibition,[3],Active
same,Ratio IC50,[4],> 2
same,IC50,[5],19.7 µM
same,Ratio IC50,[6],> 2
same,IC50,[7],2.8 µM
same,Ki,[13],1.5 µM
same,IC50,[8],10.7 µM
same,viability at 2 h,[9],≥ 80%
same,IC50,[10],3.4 µM
O=C(O)c1ccc(CN2C(=O)S/C(=C\c3ccc(OCc4ccccc4)c(F)c3)C2=O)cc1,Ratio IC50,[1],> 2
same,Activity,[2],80%
same,inhibition,[3],Active
same,Ratio IC50,[4],> 2
same,IC50,[5],> 50 µM
same,Ratio IC50,[6],> 2
same,IC50,[7],7.5 µM
same,IC50,[8],34.3 µM
same,viability at 2 h,[9],≥ 80%
same,IC50,[10],10.8 µM
O=C(O)c1ccc(CN2C(=O)S/C(=C\c3cccc(OCCc4ccccc4)c3)C2=O)cc1,Ratio IC50,[1],> 2
same,Activity,[2],80%
same,Ratio IC50,[4],> 2
same,IC50,[5],> 50 µM
same,Ratio IC50,[6],> 2
same,IC50,[7],9.5 µM
same,inhibition,[12],Active
same,IC50,[8],20.1 µM
same,viability at 2 h,[9],60%
same,IC50,[10],7.3 µM
COc1ccc(/C=C2\SC(=O)N(Cc3ccc(C(=O)O)cc3)C2=O)cc1OCCc1ccccc1,Activity,[2],80%
same,inhibition,[3],Active
same,Ratio IC50,[4],> 2
same,IC50,[5],> 50 µM
same,IC50,[7],24.6 µM
same,IC50,[8],> 50 µM
same,viability at 2 h,[9],≥ 80%
same,IC50,[10],16.9 µM
COc1ccc(/C=C2\SC(=O)N(Cc3ccc(C(=O)O)cc3)C2=O)cc1OCc1ccccc1,Ratio IC50,[1],> 2
same,Activity,[2],80%
same,inhibition,[3],Active
same,Ratio IC50,[4],> 2
same,IC50,[5],> 50 µM
same,Ratio IC50,[6],> 2
same,IC50,[7],4 µM
same,Ratio IC50,[14],2
same,IC50,[8],22.3 µM
same,viability at 2 h,[9],≥ 80%
same,IC50,[10],12.7 µM
O=C(O)c1ccc(CN2C(=O)/C(=C/c3ccc(OCc4ccccc4)c(F)c3)S/C2=N\c2ccccc2)cc1,Ratio IC50,[1],> 2
same,inhibition,[3],Active
same,Ratio IC50,[4],> 2
same,IC50,[5],15.5 µM
same,Ratio IC50,[6],> 2
same,IC50,[7],2.2 µM
same,inhibition,[12],Active
same,IC50,[8],3.3 µM
same,viability at 2 h,[9],≥ 80%
same,IC50,[10],0.8 µM
same,Activity,[11],50%
COc1cc(/C=C2\S/C(=N\c3ccccc3)N(Cc3ccc(C(=O)O)cc3)C2=O)ccc1OCc1ccccc1,Ratio IC50,[1],> 2
same,Activity,[2],80%
same,Ratio IC50,[4],> 2
same,IC50,[5],10 µM
same,Ratio IC50,[6],> 2
same,IC50,[7],1.6 µM
same,Ratio IC50,[14],2
same,inhibition,[12],inactive
same,IC50,[8],4.5 µM
same,viability at 2 h,[9],≥ 80%
same,IC50,[10],5.1 µM
O=C(O)c1ccc(CN2C(=O)S/C(=C\c3ccc(OCCc4ccccc4)cc3)C2=O)cc1,Ratio IC50,[1],> 2
same,Activity,[2],80%
same,Ratio IC50,[4],> 2
same,IC50,[5],> 50 µM
same,Ratio IC50,[6],> 2
same,IC50,[7],2.6 µM
same,Ratio IC50,[14],2
same,Ki,[13],2.3 µM
same,IC50,[8],20.1 µM
same,viability at 2 h,[9],≥ 80%
same,IC50,[10],5.9 µM
